Assay outcomes: PubChem BioAssay, several laboratories
The list is not random: actives were taken first. Their share in the collection is about 4.8%.
UCH37 inh: human UCH37 deubiquitinating enzyme inhibition; Q9Y5K5; AID 588478; 0.33% of 330,000 active; inhibition, % (test concentration not listed); purified proteasome/UCH37, Ub-AMC cleavage fluorescence;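 active = mean inhibition over replicate wells above about 20%, limit read from the data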;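 note: 0% = compound-free wells with enzyme and 100% = wells lacking proteasome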
Target sequence (Q9Y5K5 whole entry, looked up): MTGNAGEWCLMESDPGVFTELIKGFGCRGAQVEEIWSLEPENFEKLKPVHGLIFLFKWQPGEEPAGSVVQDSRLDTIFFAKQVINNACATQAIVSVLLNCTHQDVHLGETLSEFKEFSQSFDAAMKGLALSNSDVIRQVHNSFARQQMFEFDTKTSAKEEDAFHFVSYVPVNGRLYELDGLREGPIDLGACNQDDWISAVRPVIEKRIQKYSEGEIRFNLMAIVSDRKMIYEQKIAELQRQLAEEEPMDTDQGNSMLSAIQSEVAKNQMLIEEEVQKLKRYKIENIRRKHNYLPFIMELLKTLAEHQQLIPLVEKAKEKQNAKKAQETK
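Test system – human UCH37 enzyme supplied as purified proteasome complex · Incubation – 30 min preincubation with enzyme, 25 min cleavage at room temperature · Detection – AMC fluorescence from Ub-AMC cleavage, excitation 355 nm, emission 460 nm · Benchmarks – no-proteasome wells (full inhibition) and compound-free wells (no inhibition)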
ALR inh: human ALR oxidase inhibition via reduced H2O2; P55789; purified ALR, DTT oxidation, H2O2 HRP-luminol luminescence; inhibition, % (test concentration not listed); 3.8% of 290,000 active;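 active = mean replicate inhibition above about 79%, with every replicate also reaching it, limit read from the data; inconclusive = only one of the two criteria met; inactive = mean below limit and not every replicate reaching it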
Target sequence (P55789 whole entry, looked up): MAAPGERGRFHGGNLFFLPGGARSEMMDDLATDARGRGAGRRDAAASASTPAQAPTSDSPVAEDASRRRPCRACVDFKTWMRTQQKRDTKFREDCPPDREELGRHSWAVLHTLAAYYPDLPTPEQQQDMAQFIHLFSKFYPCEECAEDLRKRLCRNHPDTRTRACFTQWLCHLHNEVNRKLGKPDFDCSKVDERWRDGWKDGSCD
NALP3 yeast inh: blocks the NALP3 inflammasome reconstituted in yeast; AID 2825; inhibition, % at 10 µM; 0.39% of 330,000 active; Yeast reconstituted NLRP3/ASC/caspase-1, beta-gal luminescence, 24 h;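 active = inhibition of 50% or more; inactive = inhibition below 50%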;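 note: plate controls were induced DMSO wells for no effect and uninduced yeast grown without galactose for full effect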
NALP1 inh: blocks the NALP1 inflammasome reconstituted in yeast; inhibition, % at 10 µM; S. cerevisiae NALP1/ASC/caspase-1 growth, X-gal OD620, 72 h; 0.61% of 280,000 active; AID 2071; in the data active = inhibition mostly above about 24%, no sharp cut-off; inactive = mostly below about 32%
ATG4B inh: blocks human ATG4B protease cleavage of LC3 substrate; Q9Y4P1; ATG4B cleavage of LC3-PLA2, NBD-HPC fluorescence, 1 h; AID 504462; 0.51% of 340,000 active; inhibition, % at 8.33 µM; in the data active = inhibition above about 40%
Calb FLC: affects C. albicans growth with fluconazole; C. albicans CaCi-2 + fluconazole, Alamar Blue growth, 48 h; 0.57% of 300,000 active; growth inhibition, % (test concentration not listed); AID 1979;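 active = growth inhibition above about 58% in most replicates, limit read from the data, passing the limit was not always enough; inconclusive = exactly half the replicates above a set limit; inactive = most replicates below a set limit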;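 note: all wells also contain fluconazole at 8 µg/ml as a sub-toxic cotreatment; 0% = median of DMSO wells and 100% = median of geldanamycin control wells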
* = called active by the depositor; i = inactive; ? = inconclusive; . = no result given.

SMILES	UCH37 inh	ALR inh	NALP3 yeast inh	NALP1 inh	ATG4B inh	Calb FLC
COc1ccc(/C=N/N=C2/NC(=O)C(CC(=O)O)S2)cc1OCc1ccccc1Cl (configuration not stated)	.	92*	-3	24	8	2
CCN(CC)S(=O)(=O)c1cccc(-c2cn3cccnc3n2)c1	i	99*	-13	2	3	2
O=C(NN=Cc1ccccc1[N+](=O)[O-])c1ccc2nc[nH]c2c1	6	.	.	.	.	.
COCCN1Cc2cccc(C(=O)Nc3cc(OC)ccc3OC)c2C1=O	4	-31	15	28*	-14	-3
COCCn1c(SCC(=O)Nc2cc(C)cc(C)c2)nnc1C(C)C	2	100*	5	3	-6	-10
O=C(CCc1ccc(S(=O)(=O)N2CCOCC2)cc1)N/N=C/c1ccc(O)c(O)c1O	.	99*	-5	0	-2	-10
CC(=NNC(=O)c1ccc2c(c1)OCCO2)c1ccc([N+](=O)[O-])cc1	3	.	.	.	.	.
CC(C)C(NC(=O)CCNC(=O)c1ccc(C(C)(C)C)cc1)c1nc2ccccc2[nH]1 (configuration not stated)	3	0	22	.	-4	.
COc1cccc(-c2nc(CS(=O)(=O)CC(=O)NCCCN3CCN(C)CC3)c(C)o2)c1	1	99*	8	26	-4	-2
CCN(CC)CC(=O)c1c(N)n(Cc2ccccc2)c(=O)n(C)c1=O	-2	-6	-12	9	1	-11
COC(=O)NN=Cc1cccnc1	1	.	.	.	.	.
CC(=O)Nc1nc2ccc(Br)cc2s1	4	0	0	29*	14	1
CCCCCCCc1c(C#N)c(N)[nH]c(=S)c1C#N	11	96*	27	-14	19	-2
COc1cccc(Nc2ccc(N3CCCCC3)cc2)c1OC	-3	100*	21	.	7	.
CC1Oc2ccccc2N(Cc2ccccc2F)C1=O (configuration not stated)	3	-1	-74	-2	.	26
COc1ccc(NC2CCCN(C(=O)CCc3cccc(Cl)c3)C2)cc1 (configuration not stated)	2	.	11	27	34	-7
Cc1n[nH]c(C)c1CCC(=O)NN=Cc1cccc([N+](=O)[O-])c1	2	.	.	.	.	.
O=C(Nc1cc(S(=O)(=O)N2CCCCC2)ccc1O)c1ccccc1NS(=O)(=O)c1ccc(F)c(F)c1	-5	96*	21	42	-10	24
COc1ccc2nc(C)cc(SCC(=O)Nc3c(C)cc(C)cc3C)c2c1	-2	.	16	4	2	15
COc1cc(C=NNC(=O)COc2ccc(Cl)cc2)ccc1OS(=O)(=O)c1ccc(C)cc1	2	.	.	.	.	.
Cc1csc(NC(=O)C2C3C=CC(O3)C2C(=O)O)n1 (configuration not stated)	2	98*	5	20	-5	10
Cc1nonc1C(=O)N1CCCC(N2CCN(c3ccc(F)cc3)CC2)C1 (configuration not stated)	1	98*	24	8	3	5
Nn1c(SCC(=O)Nc2nccs2)nnc1C1CC1	0	99*	25	-2	3	-4
COc1cc(O)c(C(CCN2CCOCC2)c2ccc(N(C)C)cc2)c(OC)c1 (configuration not stated)	5	99*	13	8	-3	-16
CC(C(=O)c1ccccc1)[n+]1cccc(Br)c1 (configuration not stated)	4	0	12	5	-2	75*
SMILES	UCH37 inh	ALR inh	NALP3 yeast inh	NALP1 inh	ATG4B inh	Calb FLC
CC1CCCC(=NNS(=O)(=O)c2ccccc2)C1 (configuration not stated)	3	.	.	.	.	.
O=C(CSc1nc2ccccc2c(=O)[nH]1)c1ccccc1	5	-12	12	19	-7	43
O=C(O)c1cc(NN=Cc2ccc3c(c2)OCO3)ccc1Cl	7	.	.	.	.	.
CCOC(=O)c1c(NC(=O)C2C3CCC(O3)C2C(=O)O)sc(C)c1-c1ccc(C)cc1 (configuration not stated)	2	7	0	-2	1	13
COc1ccc(C=NNc2ncc(-c3ccccc3)cn2)c(OC)c1	1	.	.	.	.	.
Cc1ccc(CNc2ccc(N3CCOCC3)cc2)cc1	.	99*	32	6	8	-7
CCN(CC)c1ccc(C=NN2CCN(Cc3ccc(Cl)cc3)CC2)c(O)c1	10	.	.	.	.	.
COc1ccc(-n2c(SCC(=O)Nc3ccc(C)cc3)nc(O)c(Cc3ccccc3)c2=O)cc1	0	98*	11	12	-1	-1
O=C(NN=Cc1cc(Br)ccc1O)c1ccc(S(=O)(=O)N2CCCCC2)cc1	1	.	.	.	.	.
Cn1c(CSCc2ccccc2Cl)n[nH]c1=S	6	57	13	-19	1	-1
Cc1cccc(/N=C/c2c(O)c3ccccc3oc2=O)n1	.	7	7	27*	3	-5
N#Cc1c(SCC(=O)Nc2cccc(F)c2)sc2c(O)cc(=O)[nH]c12	5	99*	18	-2	6	12
O=C(NC(=S)Nc1cccc(O)c1)c1cncc(Br)c1	4	-6	-2	.	-12	13
CCN(CC)S(=O)(=O)c1ccc(NN=C(C)c2ccncc2)c([N+](=O)[O-])c1	0	.	.	.	.	.
Cc1cc(N2CCCC2)ccc1NC(=O)CN1C(=O)NC2(CCCCC2)C1=O	0	93*	13	.	10	-4
COc1cc(C=Nn2c(C)nnc2C)cc(OC)c1OC	3	.	.	.	.	.
CCc1ccc[n+](-c2[nH]c(=O)sc2C=N/N=C(\[O-])c2cccnc2)c1	18	.	.	.	.	.
COc1ccc2nc(NC(=O)CSc3nc4ccccc4o3)sc2c1	7	47	-4	17	-7	3
COc1ccc(NC(=O)CSc2nc3[nH]c(=O)cc(O)c3s2)c(OC)c1	7	41	11	.	-12	.
O=C(CSc1c[nH]c2ccccc12)N1CCCc2ccccc21	2	44	31	29	8	5
COc1ccccc1NC(=O)C(=O)NN=C(C)CC(=O)Nc1ccccc1C(F)(F)F	1	.	.	.	.	.
S=C(Nc1ccccc1)N1CCCN1c1ccccc1	2	87*	11	-18	6	0
O=C1CSCN1c1ccc(Cl)c(Cl)c1	4	98*	-3	6	-1	7
Cn1c(SCC(=O)N/N=C/C=C\c2ccco2)nc2ccccc21	.	86*	15	2	-3	16
CC(CC(=O)Nc1ccc2c(c1)OCO2)=NNC(=O)c1ccccc1N	-151	.	.	.	.	.
CS(=O)(=O)c1ccc(C(=O)Nc2cccc(-c3nc4ccccc4[nH]3)c2)cc1	13	99*	7	-4	-16	0
O=C(CSc1nc(O)cc(=O)n1C1CCCC1)Nc1cccc(Cl)c1Cl	9	99*	-3	3	12	3
Nc1cc(S(=O)(=O)C(F)(F)F)ccc1C(=O)O	1	10	-11	1	8	-8
CCCCOC(=O)Nc1nnc(COc2ccccc2)s1	2	2	46	14	6	0
COc1ccc(C)cc1NC(=O)c1nnn(Cc2cc(C)ccc2C)c1N	1	.	6	-16	4	-15
